From the M2OR odorant receptor database

Columns and labels:
Details in all cases: stereoisomer not certain
OR10G2 (Homo sapiens) = target: T1, OR10G2 (Homo sapiens) (UniProt Q8NGC3)
T1 sequence (whole entry): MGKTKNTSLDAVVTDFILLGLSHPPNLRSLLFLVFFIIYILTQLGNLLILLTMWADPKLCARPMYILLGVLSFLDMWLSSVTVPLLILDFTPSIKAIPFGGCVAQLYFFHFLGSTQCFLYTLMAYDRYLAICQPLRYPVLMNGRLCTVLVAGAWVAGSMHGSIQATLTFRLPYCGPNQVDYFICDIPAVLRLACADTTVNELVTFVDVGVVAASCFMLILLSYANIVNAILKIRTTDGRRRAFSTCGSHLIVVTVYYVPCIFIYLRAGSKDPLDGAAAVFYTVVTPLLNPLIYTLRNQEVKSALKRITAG
Outline: (§1)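 Each entry records the cell line, G-protein, co-transfected protein and tags used. Methods varied with the source, often transient luciferase assays in mammalian cell lines. A receptor–molecule pair is called responsive (active) if the original authors judged its signal statistically different from baseline and non-responsive (inactive) otherwise.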

OR10G3 (Homo sapiens) = target: T2, OR10G3 (Homo sapiens) (UniProt Q8NGC4)
T2 sequence (whole entry): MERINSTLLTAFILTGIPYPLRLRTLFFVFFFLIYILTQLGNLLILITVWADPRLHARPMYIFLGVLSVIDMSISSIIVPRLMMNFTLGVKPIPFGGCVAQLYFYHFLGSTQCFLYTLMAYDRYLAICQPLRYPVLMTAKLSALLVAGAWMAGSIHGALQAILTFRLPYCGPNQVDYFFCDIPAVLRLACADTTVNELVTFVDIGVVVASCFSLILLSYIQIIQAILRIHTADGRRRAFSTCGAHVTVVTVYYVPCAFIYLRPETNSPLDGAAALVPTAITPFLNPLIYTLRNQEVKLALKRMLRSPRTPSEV
Outline: as §1

OR10G4 (Homo sapiens) = target: T3, OR10G4 (Homo sapiens) (UniProt Q8NGN3)
T3 sequence (whole entry): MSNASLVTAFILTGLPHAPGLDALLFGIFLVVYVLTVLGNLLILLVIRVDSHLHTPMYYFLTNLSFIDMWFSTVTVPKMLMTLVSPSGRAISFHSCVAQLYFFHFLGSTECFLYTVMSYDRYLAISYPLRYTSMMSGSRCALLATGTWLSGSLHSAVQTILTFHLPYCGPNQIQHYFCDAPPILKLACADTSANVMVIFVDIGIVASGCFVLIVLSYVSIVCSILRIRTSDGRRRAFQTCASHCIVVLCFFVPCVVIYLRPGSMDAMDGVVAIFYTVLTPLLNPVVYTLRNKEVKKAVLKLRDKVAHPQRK
Outline: as §1

OR10G6 (Homo sapiens) = target: T4, OR10G6 (Homo sapiens) (UniProt Q8NH81)
T4 sequence (whole entry): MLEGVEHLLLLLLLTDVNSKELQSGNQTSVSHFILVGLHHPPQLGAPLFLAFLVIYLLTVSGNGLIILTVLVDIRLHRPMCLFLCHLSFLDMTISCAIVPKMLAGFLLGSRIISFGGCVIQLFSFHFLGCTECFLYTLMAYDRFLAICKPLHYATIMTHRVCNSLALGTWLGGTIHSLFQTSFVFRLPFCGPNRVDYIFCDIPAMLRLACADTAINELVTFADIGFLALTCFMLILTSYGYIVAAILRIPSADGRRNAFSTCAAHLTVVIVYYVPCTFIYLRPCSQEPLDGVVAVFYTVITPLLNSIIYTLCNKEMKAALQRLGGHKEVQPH
Outline: as §1

OR10G7 (Homo sapiens) = target: T5, OR10G7 (Homo sapiens) (UniProt Q8NGN6)
T5 sequence (whole entry): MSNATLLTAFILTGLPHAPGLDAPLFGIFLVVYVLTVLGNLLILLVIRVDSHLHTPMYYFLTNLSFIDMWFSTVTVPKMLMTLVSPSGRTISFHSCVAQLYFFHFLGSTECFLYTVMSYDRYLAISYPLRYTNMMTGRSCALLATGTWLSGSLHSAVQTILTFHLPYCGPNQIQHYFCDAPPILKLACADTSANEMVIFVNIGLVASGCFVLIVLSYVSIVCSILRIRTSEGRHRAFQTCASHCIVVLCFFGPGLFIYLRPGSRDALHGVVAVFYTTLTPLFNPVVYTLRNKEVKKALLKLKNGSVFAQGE
Outline: as §1

OR10G8 (Homo sapiens) = target: T6, OR10G8 (Homo sapiens) (UniProt Q8NGN5)
T6 sequence (whole entry): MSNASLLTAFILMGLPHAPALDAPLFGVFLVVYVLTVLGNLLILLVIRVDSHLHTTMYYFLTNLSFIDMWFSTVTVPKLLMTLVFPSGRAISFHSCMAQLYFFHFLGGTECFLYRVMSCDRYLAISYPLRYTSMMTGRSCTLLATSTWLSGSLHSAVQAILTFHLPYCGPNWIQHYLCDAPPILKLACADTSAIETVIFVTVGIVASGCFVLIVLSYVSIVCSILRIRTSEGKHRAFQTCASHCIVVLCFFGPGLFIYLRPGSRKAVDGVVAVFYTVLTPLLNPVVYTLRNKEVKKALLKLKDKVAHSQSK
Outline: as §1

OR10G9 (Homo sapiens) = target: T7, OR10G9 (Homo sapiens) (UniProt Q8NGN4)
T7 sequence (whole entry): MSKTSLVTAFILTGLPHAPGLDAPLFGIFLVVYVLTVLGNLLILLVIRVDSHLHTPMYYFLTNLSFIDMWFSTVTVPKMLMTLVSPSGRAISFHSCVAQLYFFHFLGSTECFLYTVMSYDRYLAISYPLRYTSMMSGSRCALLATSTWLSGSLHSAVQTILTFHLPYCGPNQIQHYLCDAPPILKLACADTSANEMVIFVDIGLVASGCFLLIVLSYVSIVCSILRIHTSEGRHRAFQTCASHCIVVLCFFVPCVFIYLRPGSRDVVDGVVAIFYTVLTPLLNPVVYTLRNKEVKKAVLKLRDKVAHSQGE
Outline: as §1

OR10H1 (Homo sapiens) = target: T8, OR10H1 (Homo sapiens) (UniProt Q9Y4A9)
T8 sequence (whole entry): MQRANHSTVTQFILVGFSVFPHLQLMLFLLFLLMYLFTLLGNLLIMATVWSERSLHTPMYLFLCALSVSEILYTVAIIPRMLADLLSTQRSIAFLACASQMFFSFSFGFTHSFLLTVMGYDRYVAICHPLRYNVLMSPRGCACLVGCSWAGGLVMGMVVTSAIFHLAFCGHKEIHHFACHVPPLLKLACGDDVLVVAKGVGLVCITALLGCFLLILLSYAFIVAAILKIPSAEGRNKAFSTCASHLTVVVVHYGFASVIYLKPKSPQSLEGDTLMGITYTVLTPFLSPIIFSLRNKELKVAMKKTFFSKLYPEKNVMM
Outline: as §1

OR10H2 (Homo sapiens) = target: T9, OR10H2 (Homo sapiens) (UniProt O60403)
T9 sequence (whole entry): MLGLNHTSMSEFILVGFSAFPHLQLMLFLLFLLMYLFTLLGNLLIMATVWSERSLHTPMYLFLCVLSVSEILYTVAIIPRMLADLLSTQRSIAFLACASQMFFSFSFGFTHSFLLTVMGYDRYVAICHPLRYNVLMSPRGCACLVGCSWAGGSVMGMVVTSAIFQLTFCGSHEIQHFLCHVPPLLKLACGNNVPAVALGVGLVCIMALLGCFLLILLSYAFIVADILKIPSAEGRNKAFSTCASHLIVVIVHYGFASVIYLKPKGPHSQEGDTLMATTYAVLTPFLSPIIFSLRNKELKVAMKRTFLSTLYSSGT
Outline: as §1

Measured: odorant receptor agonist call

CCCCCC(=O)C(C)C(C)=O (centres undefined)
inactive: OR10G2 (Homo sapiens) | OR10G3 (Homo sapiens) | OR10G4 (Homo sapiens) | OR10G6 (Homo sapiens) | OR10G7 (Homo sapiens) | OR10G8 (Homo sapiens) | OR10G9 (Homo sapiens) | OR10H1 (Homo sapiens) | OR10H2 (Homo sapiens)
